Consider 15 compounds from ChEMBL document CHEMBL1152754, “18F-labeled flavones for in vivo imaging of beta-amyloid plaques in Alzheimer's brains” (Bioorg Med Chem, 2009).

Data set [1] in a line: Displacement of [125I]DMFV from amyloid beta (1 to 42) aggregates. A digest of the protocol:
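Aβ(1-42) aggregated at 0.25 mg/mL in 10 mM sodium phosphate with 1 mM EDTA, pH 7.4, 37 °C for 42 h. Competition: 0.02 nM [125I]DMFV, test compound at 0.2 pM–400 µM, and aggregates in 10% EtOH, incubated 3 h at room temperature. Bound ligand collected on GF/B filters and gamma-counted. IC50 taken from displacement curves; Ki by Cheng-Prusoff using DMFV Kd 12.3 nM.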
(In general: In a radioligand displacement assay an active substance lowers the binding of a labelled ligand.)

For data set [2], the species on record is Mus musculus. In words: Binding affinity to amyloid beta (1 to 42) aggregates in Tg2576 mouse brain at 100 uM by fluorescent staining method. In kind it is tissue-based. The method, boiled down: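 Tg2576 transgenic mice (female, 20 months old) killed by decapitation under isoflurane; brains frozen in powdered dry ice and cut into 10 µm serial cryosections. Sections incubated with a 100 µM solution of fluorescent ligand in 50% ethanol, washed twice for 3 min in 50% ethanol, imaged by fluorescence microscopy (excitation 450–490 nm). Adjacent sections immunostained with anti-β-amyloid monoclonal antibody, DAB chromogen.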

Data set [3] has as its system Brain. In words: Biodistribution in ddY mouse brain at 18.5 kBq, iv after 2 mins. It counts as ADME, organism-based. The conditions noted are these: in vivo. The method, boiled down:
(§1)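 Normal ddY mice (5 weeks old, 22–25 g) received 18.5 kBq of 18F-labeled agent by tail-vein injection in 100 µL saline containing 5 µL ethanol. Killed under isoflurane anesthesia at each time point; organs removed and weighed, radioactivity gamma-counted. Expressed as %ID/g, mean ± SD of 4–5 mice per interval.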

Data set [4] deals with Brain. In words: Biodistribution in ddY mouse brain at 18.5 kBq, iv after 10 mins. In kind it is ADME, organism-based. The conditions noted are these: in vivo. The method, boiled down: as §1
Data set [5] relates to Blood. As to the kind of experiment: Biodistribution in ddY mouse blood at 18.5 kBq, iv after 60 mins. In kind it is ADME, organism-based. The conditions noted are these: in vivo, 1 h. A digest of the protocol:
as §1

Data set [6] concerns Blood. In words: Biodistribution in ddY mouse blood at 18.5 kBq, iv after 30 mins. In kind it is ADME, organism-based. The conditions noted are these: in vivo, 0.5 h. The method, boiled down:
as §1

For data set [7], the system named is Blood. In words: Biodistribution in ddY mouse blood at 18.5 kBq, iv after 2 mins. In kind it is ADME, organism-based. The conditions noted are these: in vivo. A digest of the protocol: as §1
For data set [8], the system named is Blood. As to the kind of experiment: Biodistribution in ddY mouse blood at 18.5 kBq, iv after 10 mins. It counts as ADME, organism-based. The conditions noted are these: in vivo. A digest of the protocol:
as §1

Data set [9] concerns Brain. In words: Biodistribution in ddY mouse brain at 18.5 kBq, iv after 30 mins. It counts as ADME, organism-based. The conditions noted are these: in vivo, 0.5 h. A digest of the protocol:
as §1

In data set [10] the test system is Brain. As to the kind of experiment: Biodistribution in ddY mouse brain at 18.5 kBq, iv after 60 mins. In kind it is ADME, organism-based. The conditions noted are these: in vivo, 1 h. The method, boiled down:
as §1

Data set [11] concerns Bone. In words: Biodistribution in ddY mouse bone at 18.5 kBq, iv after 2 mins. It counts as ADME, organism-based, Bone element. The conditions noted are these: in vivo. A digest of the protocol: as §1
Data set [12] relates to Bone. In words: Biodistribution in ddY mouse bone at 18.5 kBq, iv after 10 mins. The conditions noted are these: in vivo. It counts as ADME, organism-based, Bone element. A digest of the protocol: as §1
Data set [13] deals with Bone. As to the kind of experiment: Biodistribution in ddY mouse bone at 18.5 kBq, iv after 30 mins. In kind it is ADME, organism-based, Bone element. The conditions noted are these: in vivo, 0.5 h. A digest of the protocol: as §1
Data set [14] concerns Bone. As to the kind of experiment: Biodistribution in ddY mouse bone at 18.5 kBq, iv after 60 mins. It counts as ADME, organism-based, Bone element. The conditions noted are these: in vivo, 1 h. The method, boiled down: as §1

Calls of active or inactive are those of the source. No cut-off for these calls is given here.

As a reminder, the Ki is the dissociation constant of the complex between target and ligand, obtained from inhibition or displacement. `Nc1ccc(-c2cc(=O)c3cc(F)ccc3o2)cc1`: the Ki in data set [1] was 0.261 µM.

Take `CNc1ccc(-c2cc(=O)c3cc(OCCOCCOCCF)ccc3o2)cc1`: the Ki in [1] stood at 0.0451 µM.

In data set [1], `CN(C)c1ccc(-c2cc(=O)c3cc(F)ccc3o2)cc1` showed a Ki of 0.0739 µM.

For the compound `CN(C)c1ccc(-c2cc(=O)c3cc(OCCOCCOCCF)ccc3o2)cc1`, in data set [1], affinity was put at a Ki of 0.0193 µM. Further, in data set [2], the result was Active.

`Nc1ccc(-c2cc(=O)c3cc(OCCF)ccc3o2)cc1` displayed a Ki in data set [1] of 0.234 µM.

As for `CN(C)c1ccc(-c2cc(=O)c3cc(OCC[18F])ccc3o2)cc1`, the Drug uptake in data set [3] is 4.17 % ID/g; in data set [4], 3.62 % ID/g; in [5] it was 3.25 % ID/g; in data set [6], 2.53 % ID/g; in [7] it was 2.8 % ID/g; in data set [8], 2.71 % ID/g. Besides, the Drug uptake came to 1.89 % ID/g in [9]; 2.19 % ID/g in data set [10]; 2.02 % ID/g in data set [11]; 2.83 % ID/g in data set [12]; 4.51 % ID/g in data set [13]; 6.21 % ID/g in data set [14].

`Nc1ccc(-c2cc(=O)c3cc(OCCOCCF)ccc3o2)cc1`: the affinity in data set [1] corresponds to a Ki of 0.321 µM.

Consider `CN(C)c1ccc(-c2cc(=O)c3cc(OCCOCCOCC[18F])ccc3o2)cc1`, for which the Drug uptake in [3] worked out at 2.89 % ID/g; in [4], 2.23 % ID/g; in data set [5], 1.88 % ID/g; in data set [6], 1.4 % ID/g; in data set [7] it was 2.35 % ID/g; in [8] it was 1.5 % ID/g. The Drug uptake is on record as 1.31 % ID/g in [9]; 1.37 % ID/g in data set [10]; 1.53 % ID/g in data set [11]; 2.38 % ID/g in data set [12]; 4.06 % ID/g in data set [13]; 5.21 % ID/g in data set [14].

`CNc1ccc(-c2cc(=O)c3cc(F)ccc3o2)cc1` returned a Ki in data set [1] of 0.11 µM.

With `CN(C)c1ccc(-c2cc(=O)c3cc(OCCF)ccc3o2)cc1`, the affinity in data set [1] corresponds to a Ki of 0.0053 µM. The result in [2] was Active.

Compound `CNc1ccc(-c2cc(=O)c3cc(OCCF)ccc3o2)cc1` showed a Ki in data set [1] of 0.099 µM.

As to `CN(C)c1ccc(-c2cc(=O)c3cc(OCCOCC[18F])ccc3o2)cc1`, the Drug uptake is on record as 3.54 % ID/g in data set [3]; 2.75 % ID/g in data set [4]; 2.94 % ID/g in data set [5]; 2.5 % ID/g in data set [6]; 2.09 % ID/g in [7]; 2.3 % ID/g in data set [8]. The Drug uptake in [9] was 2 % ID/g; in data set [10], 2.13 % ID/g; in data set [11], 1.13 % ID/g; in data set [12], 1.65 % ID/g; in data set [13] it was 2.42 % ID/g; in data set [14], 3.74 % ID/g.

In [1], `CNc1ccc(-c2cc(=O)c3cc(OCCOCCF)ccc3o2)cc1` had an inhibition constant (Ki) of 0.0545 µM.

As for `CN(C)c1ccc(-c2cc(=O)c3cc(OCCOCCF)ccc3o2)cc1`, the inhibitory constant (Ki) in data set [1] stood at 0.0144 µM. Besides, the outcome in data set [2] was Active.

In data set [1], `Nc1ccc(-c2cc(=O)c3cc(OCCOCCOCCF)ccc3o2)cc1` registered a Ki of 0.234 µM.
